Ecoli tolC: E. coli tolC mutant growth inhibition; E. coli BW25113 tolC mutant growth, OD615; growth inhibition, % at 10 µM (by protocol); actives 2.2% (n = 65,000); AID 573;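 active = growth inhibition at or above a cutoff equal to the mean over every tested compound plus 3 SD, cut at about 60% in these data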;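 note: growth measured after 20 h incubation at 37 °C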
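Test system: E. coli BW25113 ΔtolC::kan bacteria | Medium: Kanamycin-containing LB broth (50 µg/mL) | Dosing: One dose of 10 µM final | Times: 20 h incubation with compound, 37 °C | Detection: Optical density read at 615 nm | Read-out basis: Percent growth inhibition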
CYP2C9 inh: human CYP2C9 inhibition | P11712 | AID 777 | CYP2C9 Supersomes, luciferin-H conversion, luminescence | inhibition, % at 5 µM | actives 20% (n = 96,000);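 active = blocking of liver enzyme CYP2C9 beyond about 50% at 5 µM, limit read from the data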
Target sequence (P11712 whole entry, looked up): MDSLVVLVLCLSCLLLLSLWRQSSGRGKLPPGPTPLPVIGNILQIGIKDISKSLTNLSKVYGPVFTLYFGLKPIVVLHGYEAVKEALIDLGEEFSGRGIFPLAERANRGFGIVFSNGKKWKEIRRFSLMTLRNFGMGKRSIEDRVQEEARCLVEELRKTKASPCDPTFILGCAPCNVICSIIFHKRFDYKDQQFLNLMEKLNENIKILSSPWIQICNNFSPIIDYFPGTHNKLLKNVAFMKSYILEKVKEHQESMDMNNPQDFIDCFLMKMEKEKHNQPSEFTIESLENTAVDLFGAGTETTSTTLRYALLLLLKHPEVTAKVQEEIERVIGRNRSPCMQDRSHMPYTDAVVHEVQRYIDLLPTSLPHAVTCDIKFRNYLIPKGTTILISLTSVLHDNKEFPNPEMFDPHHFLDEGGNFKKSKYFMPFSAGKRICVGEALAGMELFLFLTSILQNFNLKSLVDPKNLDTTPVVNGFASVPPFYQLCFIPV
E coli WT exp: E. coli BW25113 growth inhibition, expanded screen | growth inhibition, % at 100 µM | actives 0.15% (n = 98,000) | OD600 absorbance;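 active = growth inhibition above about 50% at one test dose, limit read from the data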;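 note: growth measured after 20 h incubation at 37 °C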
CYP2C19 activ: cytochrome P450 2C19 (human) activation; activation factor at 5 µM; recombinant CYP2C19, luciferin-H EGE luminescence; stronger effect = higher value; 0 = fully inhibited enzyme, 1 = untreated enzyme; P33261; 96,000 tested, under 10 active;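 active = activation factor of at least 2 at 5 µM in the primary screen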
CYP2C9 activ: CYP2C9 (human) activation. AID 1024. P11712. actives 1.4% (n = 96,000). recombinant CYP2C9, luciferin-H conversion, luminescence; stronger effect = higher value; factor 1 = untreated enzyme, 0 = blocked. activation factor at 5 µM;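 active = activation factor of 2 or more for CYP2C9 at a 5 µM dose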
CYP2C19 inhib: blocks human cytochrome P450 2C19 | actives 21% (n = 96,000) | AID 778 | CYP2C19 Supersomes, luciferin-H EGE luminescence, 30 min | inhibition, % at 5 µM | P33261;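 active = CYP2C19 inhibition above a set limit at 5 µM in the primary screen, cut at about 50% in these data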
Of the large screens only hits and unclear results are named; the others gave an inactive call. Shown are actives, neighbours in structure and some others; about 29% of the full set was active somewhere.

CC(=O)Nc1ccc(S(=O)(=O)N(Cc2ccccc2)C(C)C)cc1	CYP2C9 inh 67, CYP2C19 inhib 52 (no result: Ecoli tolC)
CCOC(=O)c1sc2cccc(F)c2c1N	none
O=C(OC1CCS(=O)(=O)c2sccc21)c1ccccc1 (stereo not drawn)	CYP2C19 inhib 56 (no result: Ecoli tolC)
Cc1ccc(C2C(C#N)=C(N)SC(N)=C2C#N)o1	none
COc1ccc(Cl)cc1N(CC(=O)Nc1ccc2c(c1)OCO2)S(C)(=O)=O	CYP2C9 inh 86, CYP2C19 inhib 95
C=CCn1c2ccccc2c2nnc(SCCCn3c(=O)[nH]c4ccccc43)nc21	CYP2C9 inh 76, CYP2C19 inhib 75
O=C1CC(N(C(=O)c2ccco2)c2cccc(Cl)c2)C(=O)N1c1cccc(Cl)c1 (stereo not drawn)	CYP2C9 inh 92, CYP2C19 inhib 91 (no result: Ecoli tolC)
O=C(NC1CCCCC1)c1sc(=S)n2c1[nH]c(=O)c1ccccc12	Ecoli tolC 100, CYP2C9 inh 95, CYP2C19 inhib 72
COc1ccccc1Nc1nc(-c2sc(NC(=O)c3cccc(Cl)c3)nc2C)cs1	none (no result: Ecoli tolC)
C=CCN1C(=O)C(Cc2ccc(OCC)cc2)S/C1=N\N=C\c1cccs1 (stereo not drawn)	CYP2C9 inh 54.1 (no result: Ecoli tolC)
COc1ccccc1N1CCN(S(=O)(=O)c2ccc(F)cc2)CC1	CYP2C9 inh 82, CYP2C19 inhib 91
CCc1ccc(C(=O)CSc2n[nH]c(C)n2)cc1	CYP2C19 inhib 89
CCOCc1cn(CC(=O)c2ccc(Cl)cc2)c(C)nc1=N	none (no result: Ecoli tolC)
O=C(COc1ccccc1F)c1ccc(O)cc1O	CYP2C19 inhib 92
O=C(COc1ccc(N2CC(C(=O)O)CC2=O)cc1)Nc1cccc(C(F)(F)F)c1 (stereo not drawn)	none
CCCc1cc(Nc2ccccc2OCC)n2ncnc2n1	none (no result: Ecoli tolC)
CC(NC(=O)NCCCC(=O)O)(C(F)(F)F)C(F)(F)F	none
COC(=O)c1cc2ccccc2c(=O)s1	CYP2C19 inhib 61
CCn1c(SCC(=O)NCc2ccc(C)cc2)nnc1-c1ccncc1	none
Cc1ccc(S(=O)(=O)NCc2ccncc2)cc1	CYP2C19 inhib 97
O=C(NCc1cccnc1)NC1(C(F)(F)F)Oc2ccc(Cl)cc2O1 (stereo not drawn)	CYP2C9 inh 58, CYP2C19 inhib 91
CC(=O)Nc1ccc(NS(=O)(=O)c2ccc3ccccc3c2)cc1	CYP2C9 inh 75, CYP2C19 inhib 99 (no result: Ecoli tolC)
Cc1ccccc1NC(=O)COC(=O)CN1C(=O)NC(C)(C)C1=O	none (no result: Ecoli tolC)
Cn1c(=O)c2c(ncn2CC(=O)Nc2ccc(Cl)cc2Cl)n(C)c1=O	none
O=C(NCc1ccco1)c1nnc(Cc2ccc(Cl)cc2)o1	none (no result: Ecoli tolC)
O=C1CCCCCC1C1(O)C(=O)Nc2ccccc21 (stereo not drawn)	none
Cc1cc(C)c(C#N)c(SCC(=O)c2cc(C)n(CCc3ccccc3)c2C)n1	CYP2C9 inh 85, CYP2C19 inhib 82 (no result: Ecoli tolC)
CCc1ccc(NC(=O)CSc2nnc(COc3ccc4c(c3)CCCC4)o2)cc1	none (no result: Ecoli tolC)
O=S(=O)(c1cnccc1N1CCN(/N=C/c2ccccc2)CC1)N1CCCCC1	none (no result: Ecoli tolC)
Cc1ccc(SCc2cc(=O)[nH]c(N3CCOCC3)n2)cc1	none
CNC(=O)c1nnn(Cc2ccccc2)c1NC(=O)C(F)(F)F	none
COC(=O)c1ccc(C(=O)Nc2ccc3nc(-c4cccnc4)[nH]c3c2)cc1	CYP2C9 inh 67 (no result: Ecoli tolC)
Cn1ncc2c(NCc3ccccc3)ncnc21	none
COc1ccccc1N1CCN(C(=O)c2c(-c3ccccc3Cl)noc2C)CC1	CYP2C9 inh 65, CYP2C19 inhib 94
Nc1nnc(COc2ccc(Br)cc2Br)s1	CYP2C19 inhib 71
Nc1cc(=O)nc(SCC(=O)NCc2ccccc2)n1CCc1ccccc1	none (no result: Ecoli tolC)
Nc1nc(-c2ccccc2)cc(C(F)(F)F)n1	none
CCCc1cc(=O)oc2cc3occ(C)c3cc12	CYP2C9 inh 76, CYP2C19 inhib 71
COc1ccc(OC)c(S(=O)(=O)n2cnc3cc(C)c(C)cc32)c1	Ecoli tolC 94, CYP2C9 inh 87, CYP2C19 inhib 98
O=C(NCC1CCCO1)C1CC(c2ccccc2Cl)=NO1 (stereo not drawn)	CYP2C9 activ 4.2, CYP2C19 inhib 56.1 (no result: Ecoli tolC)
CCN1CCN(C(=O)c2cc3c(=O)n4ccccc4nc3n2Cc2ccccc2)CC1	none (no result: E coli WT exp)
O=C(CS(=O)(=O)Cc1ccccc1)N1CCN(Cc2ccc3c(c2)OCO3)CC1	none
CCOc1ccccc1NC(=O)C1CCN(S(=O)(=O)c2ccc(OC)c(OC)c2)CC1	none
Cc1ccccc1Cn1nc(C)c(NC(=O)c2sc3ccccc3c2Cl)c1C	none (no result: Ecoli tolC)
CCOc1ccc(S(=O)(=O)Nc2cccc(Cl)c2)cc1	Ecoli tolC 73 (no result: CYP2C9 inh, E coli WT exp, CYP2C19 activ, CYP2C9 activ, CYP2C19 inhib)
Oc1ccc(Cl)cc1C(C#Cc1ccccc1)N1CCOCC1 (stereo not drawn)	none (no result: Ecoli tolC)
O=C(Nc1nccs1)c1sc2cc(Cl)ccc2c1Cl	CYP2C19 inhib 57.0 (no result: Ecoli tolC)
CCOc1cc(/C=N/O)cc(Br)c1OCc1ccc(Cl)cc1	none (no result: Ecoli tolC)
COc1ccc(S(=O)(=O)/N=C2/NC(=O)/C(=C\c3cc(OC)c(OC)cc3[N+](=O)[O-])S2)cc1	CYP2C9 inh 100 (no result: Ecoli tolC)
CC1Cc2ccccc2N1C(=O)CSC1=NCCS1 (stereo not drawn)	none
CCN(CC)S(=O)(=O)c1ccc(NC(=O)CN(c2ccc(OC)cc2OC)S(C)(=O)=O)cc1	CYP2C9 inh 100.0, CYP2C19 inhib 85.9
CCOc1ccc(-c2cc(CCCC(=O)NCCc3ccccc3)no2)cc1	CYP2C9 inh 50 (no result: Ecoli tolC)
CCOc1ccc(OCCCCNCCN)cc1	none (no result: Ecoli tolC)
O=S(=O)(Nc1nc2ccccc2nc1NCc1ccco1)c1ccc(Cl)cc1	Ecoli tolC 96, CYP2C9 inh 98, CYP2C19 inhib 51
CC1=CC(C)=Nc2ccc(C)cc2N1	none
COC(=O)c1ccccc1NC(=O)c1ccccc1N(C)S(C)(=O)=O	CYP2C19 inhib 50
CCOC(=O)c1c(C)c(C(=O)NCc2cccnc2)c(C)n1CC	CYP2C9 inh 60, CYP2C19 inhib 70
Cc1noc(C)c1C(=O)OCC(=O)Nc1ccccc1Oc1ccccc1	none (no result: Ecoli tolC)
COc1ccc(NC(=O)CSc2nnc(CNC(=O)COc3ccc(Cl)cc3)o2)c(OC)c1	none
C=CCn1c2ccccc2c2nnc(SCN3C(=O)c4ccccc4C3=O)nc21	CYP2C9 inh 79, CYP2C19 inhib 90
CC1(C)Cc2c(C#N)c(NCCc3ccccc3)nc(-c3ccco3)c2CO1	CYP2C9 inh 70

Compound activity from PubChem.
